Each structure is given as a SMILES string.

Assay [1] concerns Plasmodium falciparum. The assay can be described thus: Antimalarial activity against Plasmodium falciparum. Type of assay: functional, organism-based. In outline:
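pLDH read-out of P. falciparum growth. Compounds in DMSO (10 mg/mL) serially diluted twofold in duplicate. Non-synchronous culture added at 5% hematocrit, 2% parasitemia. Incubated 72 h at 37 °C under 95% N2/3% CO2/2% O2. Sample of resuspended wells mixed with pLDH assay mixture, absorbance at 540 nm after 1 h. IC50 from non-linear regression, mean ± SD of four independent assays.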

The test system of assay [2] is CHO. Briefly: Cytotoxicity against CHO cell line. It counts as functional, cell-based, Cricetulus griseus. An outline of the steps:
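CHO cells in RPMI-1640 with 10% FBS, 25 mM HEPES and gentamicin, grown to 50% confluency before compounds added in DMSO. Viability after 24 h by MTT (1 mg/mL), 30 min further incubation, medium removed, DMSO added, absorbance at 540 nm. Run in quadruplicate. IC50 by non-linear regression.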

In assay [3] the test system is CHO. The assay can be described thus: Selectivity index as IC50 CHO/IC50 Plasmodium falciparum. Type of assay: functional.

As for `C[C@@H]1CO[C@@](CCc2ccccc2)(Cn2ccnc2)O1.Cl`, the IC50 in assay [1] (Plasmodium falciparum) came to 0.34 µM; in assay [2] (Cricetulus griseus, CHO), 668 µM. For the same compound, the “Ratio IC50” value in assay [3] is on record as 2226.7.
For the compound `CCC(COC(C)=O)n1ccnc1` (stereo unspecified), the IC50 in assay [1] (Plasmodium falciparum) was found to be 8.3 µM; in assay [2] (Cricetulus griseus, CHO), 1850 µM. In addition, the “Ratio IC50” value in assay [3] is 222.7.
With `Cc1ccc(S(=O)(=O)OC[C@@H]2CO[C@](CCc3ccc(Cl)cc3)(Cn3ccnc3)O2)cc1`, the IC50 was 1.2 µM in assay [1] and 3.8 µM in assay [2] (cho). Further, in assay [3], the “Ratio IC50” value stood at 3.2.
Take `Oc1ccc(SC[C@@H]2CO[C@@](CCc3ccc(Cl)cc3)(Cn3ccnc3)O2)cc1`: the 50% inhibitory concentration (IC50) in assay [1] (Plasmodium falciparum) was 0.06 µM; in assay [2] (Cricetulus griseus, CHO), 10.9 µM. For the same compound, the “Ratio IC50” value in assay [3] is reported as 181.6.
Consider `Cc1ccc(S(=O)(=O)OC[C@@H]2CO[C@@](CCc3ccc(Cl)cc3)(Cn3ccnc3)O2)cc1`, for which the IC50 in assay [1] (Plasmodium falciparum) is 2.9 µM; in assay [2] (Cricetulus griseus, CHO) it was 8 µM. In assay [3], the “Ratio IC50” value came out at 2.8.
With `Cc1ccc(S(=O)(=O)OC[C@H]2CO[C@](CCc3ccc(Cl)cc3)(Cn3ccnc3)O2)cc1`, the IC50 in assay [1] (Plasmodium falciparum) is 2.8 µM; in assay [2] (Cricetulus griseus, CHO), 13 µM. The “Ratio IC50” value in assay [3] stood at 4.6.
Take `Cc1ccc(S(=O)(=O)OC[C@H]2CO[C@@](CCc3ccc(Cl)cc3)(Cn3ccnc3)O2)cc1`: the IC50 in assay [1] (Plasmodium falciparum) was 1.9 µM; in assay [2] (Cricetulus griseus, CHO) it was 5.7 µM. Further, in assay [3], the “Ratio IC50” value is 3.
On to `CSC[C@@H]1CO[C@@](CCc2ccc(Cl)cc2)(Cn2ccnc2)O1.Cl`, for which the IC50 in assay [1] (Plasmodium falciparum) worked out at 2.1 µM; in assay [2] (Cricetulus griseus, CHO), 9.3 µM. Besides, in assay [3], the “Ratio IC50” value was determined as 4.7.
For `Cl.FC[C@@H]1CO[C@@](CCc2ccc(Cl)cc2)(Cn2ccnc2)O1`, the IC50 in assay [1] (Plasmodium falciparum) was 20 µM; in assay [2] (Cricetulus griseus, CHO) it was 24 µM. Moreover, the “Ratio IC50” value in assay [3] is 1.2.
Regarding `Cl.Cl.Nc1ccc(OC[C@@H]2CO[C@@](CCc3ccc(Cl)cc3)(Cn3ccnc3)O2)cc1`, the IC50 was determined as 1.3 µM in assay [1] (Plasmodium falciparum) and 14 µM in assay [2] (Cricetulus griseus, CHO). In addition, in assay [3], the “Ratio IC50” value was determined as 10.8.
On the same counts, the results for `Cl.Oc1ccc(OC[C@@H]2CO[C@@](CCc3ccc(Cl)cc3)(Cn3ccnc3)O2)cc1` are 1.1 µM, 0.9 µM and 0.8.
With `COc1ccc(SC[C@@H]2CO[C@@](CCc3ccc(Cl)cc3)(Cn3ccnc3)O2)cc1.Cl`, the half-maximal inhibitory concentration (IC50) was 3.5 µM in assay [1] (Plasmodium falciparum) and 3.7 µM in assay [2] (Cricetulus griseus, CHO). Besides, the “Ratio IC50” value in assay [3] is given as 1.1.
Turning to `Cl.Clc1ccc(CC[C@@]2(Cn3ccnc3)OC[C@@H](CSc3ccc(Cl)cc3)O2)cc1`, the IC50 in assay [1] (Plasmodium falciparum) was found to be 2.5 µM; in assay [2] (Cricetulus griseus, CHO), 3.3 µM. The “Ratio IC50” value in assay [3] was determined as 1.3.
For `Cl.OC[C@@H]1CO[C@@](CCc2ccc(Cl)cc2)(Cn2ccnc2)O1`, in that order: 9 µM, 227 µM and 25.2.
Consider `Cl.Clc1ccc(CC[C@@]2(Cn3ccnc3)OC[C@@H](CSc3ccccc3)O2)cc1`, for which the IC50 in assay [1] (Plasmodium falciparum) worked out at 3.3 µM; in assay [2] (Cricetulus griseus, CHO) it was 7 µM. For the same compound, the “Ratio IC50” value in assay [3] was 2.1.
Take `Cl.Clc1ccc(CC[C@@]2(Cn3ccnc3)OC[C@@H](CSc3ccc(Br)cc3)O2)cc1`: the IC50 in assay [1] (Plasmodium falciparum) stood at 0.9 µM; in assay [2] (Cricetulus griseus, CHO), 12 µM. In addition, the “Ratio IC50” value in assay [3] was 13.3.
For the compound `COc1ccc(OC[C@@H]2CO[C@](CCc3ccc(Cl)cc3)(Cn3ccnc3)O2)cc1.Cl`, the IC50 in assay [1] (Plasmodium falciparum) amounted to 0.8 µM; in assay [2] (Cricetulus griseus, CHO), 15 µM. Also, the “Ratio IC50” value in assay [3] turned out to be 18.8.
`Cl.Clc1ccc(CC[C@]2(Cn3ccnc3)OC[C@@H](CSc3ccc4ccccc4c3)O2)cc1`: the IC50 in assay [1] (Plasmodium falciparum) was determined as 1.2 µM; in assay [2] (Cricetulus griseus, CHO), 9 µM. The “Ratio IC50” value in assay [3] was 7.5.
Regarding `COc1ccc(CCC(O)Cn2ccnc2)cc1.Cl` (stereo unspecified), the IC50 in assay [1] (Plasmodium falciparum) was 38 µM; in assay [2] (Cricetulus griseus, CHO) it was 116 µM. Also, the “Ratio IC50” value in assay [3] came to 3.1.
Take `C[C@H]1CO[C@@](CCc2ccc(Cl)cc2)(Cn2ccnc2)O1.Cl`: the IC50 is 4.1 µM in assay [1] (Plasmodium falciparum) and 39 µM in assay [2] (Cricetulus griseus, CHO). In addition, in assay [3], the “Ratio IC50” value is reported as 9.5.
For `C[C@H]1CO[C@](CCc2ccc(Cl)cc2)(Cn2ccnc2)O1.Cl`, the IC50 in assay [1] (Plasmodium falciparum) is 18 µM; in assay [2] (Cricetulus griseus, CHO), 82 µM. The “Ratio IC50” value in assay [3] was 4.6.
For `C[C@@H]1CO[C@@](CCc2ccc(Cl)cc2)(Cn2ccnc2)O1.Cl`, in that order: 7 µM, 51 µM and 7.3.
As for `Cl.Nc1ccccc1SC[C@H]1CO[C@](CCc2ccc(Cl)cc2)(Cn2ccnc2)O1`, the IC50 in assay [1] (Plasmodium falciparum) stood at 3.3 µM; in assay [2] (Cricetulus griseus, CHO) it was 6.6 µM. Further, in assay [3], the “Ratio IC50” value is on record as 2.
For the compound `Cl.Nc1ccc(SC[C@@H]2CO[C@@](CCc3ccc(Cl)cc3)(Cn3ccnc3)O2)cc1`, the IC50 in assay [1] (Plasmodium falciparum) was 1.3 µM; in assay [2] (Cricetulus griseus, CHO), 374 µM. Further, the “Ratio IC50” value in assay [3] amounted to 287.7.
As for `Cl.Clc1ccc(CCC2(Cn3ccnc3)SCCS2)cc1`, the IC50 stood at 2.3 µM in assay [1] (Plasmodium falciparum) and 25 µM in assay [2] (Cricetulus griseus, CHO). Also, the “Ratio IC50” value in assay [3] was found to be 10.9.
On the same counts, the results for `Cl.Cl.Nc1ccc(SC[C@H]2CO[C@@](CCc3ccc(Cl)cc3)(Cn3ccnc3)O2)cc1` are 2.7 µM, 6 µM and 2.2.
For `Cl.Cl.Clc1ccc(CC[C@@]2(Cn3ccnc3)OC[C@@H](CSc3ccncc3)O2)cc1`, the IC50 in assay [1] (Plasmodium falciparum) came to 4.9 µM; in assay [2] (Cricetulus griseus, CHO), 27 µM. For the same compound, the “Ratio IC50” value in assay [3] amounted to 5.5.
For `Cl.Nc1ccc(SC[C@H]2CO[C@](CCc3ccc(Cl)cc3)(Cn3ccnc3)O2)cc1`, in that order: 3 µM, 254 µM and 84.7.
As to `Cl.OC(CCc1ccc(Cl)cc1)Cn1ccnc1` (stereo unspecified), the IC50 in assay [1] (Plasmodium falciparum) is 70 µM; in assay [2] (Cricetulus griseus, CHO), 314 µM. Besides, the “Ratio IC50” value in assay [3] came to 4.5.
As for `Cc1ccc(S(=O)(=O)OC[C@@H]2CO[C@](CCc3ccc(Cl)cc3)(Cn3ccnc3)O2)cc1.Cl`, the results for the IC50 in assay [1] and in assay [2] (cho) were 0.67 µM and 7 µM, respectively. Also, the “Ratio IC50” value in assay [3] is given as 10.4.
As to `Cl.Cl.Nc1ccccc1SC[C@@H]1CO[C@](CCc2ccc(Cl)cc2)(Cn2ccnc2)O1`, the IC50 is 0.6 µM in assay [1] (Plasmodium falciparum) and 6 µM in assay [2] (Cricetulus griseus, CHO). Moreover, the “Ratio IC50” value in assay [3] worked out at 10.
As for `Cl.Cl.Nc1cccc(SC[C@@H]2CO[C@](CCc3ccc(Cl)cc3)(Cn3ccnc3)O2)c1`, the IC50 in assay [1] (Plasmodium falciparum) is 0.3 µM; in assay [2] (Cricetulus griseus, CHO), 18 µM. Moreover, the “Ratio IC50” value in assay [3] is 60.
Turning to `Cl.Clc1ccc(CCC2(Cn3ccnc3)OCCO2)cc1`, the IC50 in assay [1] (Plasmodium falciparum) is 9 µM; in assay [2] (Cricetulus griseus, CHO), 84 µM. In addition, the “Ratio IC50” value in assay [3] stood at 9.3.
For the compound `C[C@@H]1CO[C@](CCc2ccc(Cl)cc2)(Cn2ccnc2)O1.Cl`, the IC50 in assay [1] (Plasmodium falciparum) was 23 µM; in assay [2] (Cricetulus griseus, CHO) it was 102 µM. The “Ratio IC50” value in assay [3] stood at 4.4.
As for `Cl.O=C(CCc1ccc(Cl)cc1)Cn1ccnc1`, the IC50 amounted to 25 µM in assay [1] (Plasmodium falciparum) and 168 µM in assay [2] (Cricetulus griseus, CHO). Further, the “Ratio IC50” value in assay [3] came out at 6.7.
`Cl.Nc1cccc(SC[C@@H]2CO[C@@](CCc3ccc(Cl)cc3)(Cn3ccnc3)O2)c1`: the IC50 in assay [1] (Plasmodium falciparum) is 2 µM; in assay [2] (Cricetulus griseus, CHO), 10 µM. Also, the “Ratio IC50” value in assay [3] stood at 5.
Regarding `Cl.Cl.Nc1ccccc1SC[C@@H]1CO[C@@](CCc2ccc(Cl)cc2)(Cn2ccnc2)O1`, the IC50 in assay [1] (Plasmodium falciparum) turned out to be 3.9 µM; in assay [2] (Cricetulus griseus, CHO) it was 16 µM. The “Ratio IC50” value in assay [3] came out at 4.1.
With `Cl.Fc1ccc(COC(CCc2ccc(Cl)cc2)Cn2ccnc2)cc1` (stereo unspecified), the IC50 in assay [1] (Plasmodium falciparum) came out at 0.8 µM; in assay [2] (Cricetulus griseus, CHO), 5.3 µM. Also, the “Ratio IC50” value in assay [3] is 6.6.
Consider `Cl.Nc1cccc(SC[C@H]2CO[C@](CCc3ccc(Cl)cc3)(Cn3ccnc3)O2)c1`, for which the IC50 in assay [1] (Plasmodium falciparum) is 2.5 µM; in assay [2] (Cricetulus griseus, CHO), 9.2 µM. In assay [3], the “Ratio IC50” value came out at 3.7.
Consider `Cl.Cl.Nc1cccc(SC[C@H]2CO[C@@](CCc3ccc(Cl)cc3)(Cn3ccnc3)O2)c1`, for which the IC50 amounted to 1.2 µM in assay [1] (Plasmodium falciparum) and 9 µM in assay [2] (Cricetulus griseus, CHO). In addition, the “Ratio IC50” value in assay [3] is 7.5.
On to `Cl.Cl.Nc1ccccc1SC[C@H]1CO[C@@](CCc2ccc(Cl)cc2)(Cn2ccnc2)O1`, for which the IC50 in assay [1] (Plasmodium falciparum) is 2.3 µM; in assay [2] (Cricetulus griseus, CHO), 11 µM. Further, the “Ratio IC50” value in assay [3] was 4.8.
Turning to `Cl.Cl.Nc1ccc(SC[C@@H]2CO[C@](CCc3ccc(Cl)cc3)(Cn3ccnc3)O2)cc1` [AZALANSTAT DIHYDROCHLORIDE], the IC50 came to 0.8 µM in assay [1] (Plasmodium falciparum) and 13 µM in assay [2] (Cricetulus griseus, CHO). In addition, the “Ratio IC50” value in assay [3] came out at 16.3.

Values taken from ChEMBL document CHEMBL1147003, “Anti-Plasmodium activity of imidazole-dioxolane compounds” (Bioorg Med Chem Lett, 2006).
